In ChEMBL document CHEMBL1147590, “Synthesis and antitumor activity of s-tetrazine derivatives” (Bioorg Med Chem Lett, 2004):
pIC50: −log10 of the molar value. Each block holds one compound with its values, some of them ahead of it.

Assays:
[1] = tested on: A549; assay: In vitro rate of inhibition of A-549 tumor cell growth at 10E-7 mol/L; format: functional, Homo sapiens; conditions: at 0.1 µM
[2] = tested on: P388; assay: In vitro rate of inhibition of P388 tumor cell growth at 10E-7 mol/L; format: functional, Mus musculus; conditions: at 0.1 µM
[3] = tested on: A549; assay: In vitro rate of inhibition of A-549 tumor cell growth at 10E-5 mol/L; format: functional, Homo sapiens; conditions: at 10 µM
[4] = tested on: P388; assay: In vitro rate of inhibition of P388 tumor cell growth at 10E-5 mol/L; format: functional, Mus musculus; conditions: at 10 µM
[5] = tested on: A549; assay: In vitro rate of inhibition of A-549 tumor cell growth at 10E-8 mol/L; format: functional, Homo sapiens; conditions: at 0.01 µM
[6] = tested on: P388; assay: In vitro rate of inhibition of P388 tumor cell growth at 10E-4 mol/L; format: functional, Mus musculus; conditions: at 100 µM
[7] = tested on: P388; assay: In vitro rate of inhibition of P388 tumor cell growth at 10E-8 mol/L; format: functional, Mus musculus; conditions: at 0.01 µM
[8] = tested on: A549; assay: In vitro rate of inhibition of A-549 tumor cell growth at 10E-4 mol/L; format: functional, Homo sapiens; conditions: at 100 µM
[9] = tested on: P388; assay: In vitro rate of inhibition of P388 tumor cell growth at 10E-6 mol/L; format: functional, Mus musculus; conditions: at 1 µM
[10] = tested on: A549; assay: In vitro rate of inhibition of A-549 tumor cell growth at 10E-6 mol/L; format: functional, Homo sapiens; conditions: at 1 µM
[11] = tested on: Bel-7402; assay: Rate of inhibition of Bel-7402 tumor cell growth at a concentration of 5.0 uM; format: functional, Homo sapiens
[12] = tested on: A549; assay: Rate of inhibition of A-549 tumor cell growth at a concentration of 0.25 uM; format: functional, Homo sapiens
Summary of the method: (§1)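 A-549 tumour cell growth inhibition was measured in vitro by the SRB (sulforhodamine B) method.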

[13] = tested on: P388; assay: Rate of inhibition of P388 tumor cell growth at a concentration of 1.563 uM; format: functional, Mus musculus
Summary of the method: (§2)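 P-388 tumour cell growth inhibition was read out in vitro by the MTT method.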

[14] = tested on: MCF7; assay: Rate of inhibition of MCF-7 tumor cell growth at a concentration of 0.25 uM; format: functional, Homo sapiens
[15] = tested on: P388; assay: Rate of inhibition of P388 tumor cell growth at a concentration of […] uM; format: functional, Mus musculus; summary of the method: as §2
[16] = tested on: MCF7; assay: Rate of inhibition of MCF-7 tumor cell growth at a concentration of 1.0 uM; format: functional, Homo sapiens
[17] = tested on: MCF7; assay: Rate of inhibition of MCF-7 tumor cell growth at a concentration of 0.5 uM; format: functional, Homo sapiens
[18] = tested on: Bel-7402; assay: Rate of inhibition of Bel-7402 tumor cell growth at a concentration of 2.5 uM; format: functional, Homo sapiens
[19] = tested on: A549; assay: Inhibitory concentration of compound against A-549 cell line; format: functional, cell-based; conditions: Homo sapiens; summary of the method: as §1
[20] = tested on: P388; assay: Rate of inhibition of P388 tumor cell growth at a concentration of 3.125 uM; format: functional, Mus musculus; summary of the method: as §2
[21] = tested on: A549; assay: Rate of inhibition of A-549 tumor cell growth at a concentration of 0.125 uM; format: functional, Homo sapiens; summary of the method: as §1
[22] = tested on: Bel-7402; assay: Rate of inhibition of Bel-7402 tumor cell growth at a concentration of 0.625 uM; format: functional, Homo sapiens
[23] = tested on: P388; assay: Rate of inhibition of P388 tumor cell growth at a concentration of 0.195 uM; format: functional, Mus musculus; summary of the method: as §2
[24] = tested on: Bel-7402; assay: Rate of inhibition of Bel-7402 tumor cell growth at a concentration of 1.25 uM; format: functional, Homo sapiens
[25] = tested on: Bel-7402; assay: Rate of inhibition of Bel-7402 tumor cell growth at a concentration of 0.313 uM; format: functional, Homo sapiens
[26] = tested on: MCF7; assay: Inhibitory concentration of compound against MCF-7 cell line; format: functional, cell-based; conditions: Homo sapiens
[27] = tested on: A549; assay: Rate of inhibition of A-549 tumor cell growth at a concentration of 0.5 uM; format: functional, Homo sapiens; summary of the method: as §1
[28] = tested on: A549; assay: Rate of inhibition of A-549 tumor cell growth at a concentration of 0.0625 uM; format: functional, Homo sapiens; summary of the method: as §1
[29] = tested on: MCF7; assay: Rate of inhibition of MCF-7 tumor cell growth at a concentration of 0.125 uM; format: functional, Homo sapiens
[30] = tested on: Bel-7402; assay: Inhibitory concentration of compound against Bel-7402 cell line; format: functional, cell-based; conditions: Homo sapiens
[31] = tested on: P388; assay: Rate of inhibition of P388 tumor cell growth at a concentration of 0.781 uM; format: functional, Mus musculus; summary of the method: as §2
[32] = tested on: P388; assay: Inhibitory concentration of compound against P388 tumor cell growth; format: functional, cell-based; conditions: Mus musculus; summary of the method: as §2
[33] = tested on: A549; assay: Rate of inhibition of A-549 tumor cell growth at a concentration of 1 uM; format: functional, Homo sapiens; summary of the method: as §1

SMILES: CC1=NN(C(=O)Nc2ccccc2)C(C)=NN1C(=O)Nc1ccccc1
Rate of inhibition [1]: 60.3%
Rate of inhibition [2]: 87.5%
Rate of inhibition [3]: 77.9%
Rate of inhibition [4]: 90.6%
Rate of inhibition [5]: 50%
Rate of inhibition [6]: 89.1%
Rate of inhibition [7]: 81.3%
Rate of inhibition [8]: 76.5%
Rate of inhibition [9]: 90.6%
Rate of inhibition [10]: 79.4%

SMILES: CCCC1=NNC(CCC)N=N1 (stereo not drawn)
Rate of inhibition [1]: 0%
Rate of inhibition [2]: 0%
Rate of inhibition [3]: 0.5%
Rate of inhibition [4]: 0%
Rate of inhibition [5]: 0%
Rate of inhibition [6]: 42.2%
Rate of inhibition [7]: 0%
Rate of inhibition [8]: 61.7%
Rate of inhibition [9]: 0%
Rate of inhibition [10]: 0%

pIC50 [19]: 6.15
pIC50 [26]: 6.30
pIC50 [30]: 6.22
pIC50 [32]: 6.22
SMILES: CC1=NN(C(=O)Nc2cccc(C)c2)C(C)=NN1C(=O)Nc1cccc(C)c1
Rate of inhibition [11]: 87.8%
Rate of inhibition [12]: 0%
Rate of inhibition [13]: 91.1%
Rate of inhibition [1]: 81.8%
Rate of inhibition [14]: 35.7%
Rate of inhibition [15]: 55.4%
Rate of inhibition [16]: 71.2%
Rate of inhibition [2]: 96.8%
Rate of inhibition [17]: 64.3%
Rate of inhibition [3]: 83.3%
Rate of inhibition [18]: 89%
Rate of inhibition [20]: 97.3%
Rate of inhibition [4]: 96.8%
Rate of inhibition [5]: 80.3%
Rate of inhibition [21]: 0%
Rate of inhibition [22]: 54.2%
Rate of inhibition [6]: 96.8%
Rate of inhibition [23]: 2.3%
Rate of inhibition [24]: 77.8%
Rate of inhibition [7]: 96.8%
Rate of inhibition [25]: 27.4%
Rate of inhibition [8]: 84.8%
Rate of inhibition [27]: 36.6%
Rate of inhibition [9]: 98.4%
Rate of inhibition [28]: 0%
Rate of inhibition [10]: 80.3%
Rate of inhibition [29]: 1.1%
Rate of inhibition [31]: 83.1%
Rate of inhibition [33]: 93.6%

SMILES: CCCC1=NN(C(=O)Nc2ccccc2)C(CCC)=NN1C(=O)Nc1ccccc1
Rate of inhibition [1]: 6.1%
Rate of inhibition [2]: 4.4%
Rate of inhibition [3]: 78.3%
Rate of inhibition [4]: 61.5%
Rate of inhibition [5]: 2.5%
Rate of inhibition [6]: 85.4%
Rate of inhibition [7]: 4.1%
Rate of inhibition [8]: 56.6%
Rate of inhibition [9]: 22.8%
Rate of inhibition [10]: 48.3%

SMILES: CC(=O)N1NC(C)N(C(C)=O)NC1C (stereo not drawn)
Rate of inhibition [1]: 7.4%
Rate of inhibition [2]: 0%
Rate of inhibition [3]: 6%
Rate of inhibition [4]: 0.1%
Rate of inhibition [5]: 3.2%
Rate of inhibition [6]: 14.5%
Rate of inhibition [7]: 0%
Rate of inhibition [8]: 68.5%
Rate of inhibition [9]: 4.3%
Rate of inhibition [10]: 3.6%

SMILES: CC1=NNC(C)N=N1 (stereo not drawn)
Rate of inhibition [1]: 5.5%
Rate of inhibition [2]: 15.9%
Rate of inhibition [3]: 4.8%
Rate of inhibition [4]: 19.7%
Rate of inhibition [5]: 0%
Rate of inhibition [6]: 100%
Rate of inhibition [7]: 0%
Rate of inhibition [8]: 67.7%
Rate of inhibition [9]: 9.2%
Rate of inhibition [10]: 0%

SMILES: FC(F)(F)c1ccc(-c2nnc(-c3ccc(C(F)(F)F)cc3)nn2)cc1
Rate of inhibition [1]: 0%
Rate of inhibition [2]: 19.5%
Rate of inhibition [3]: 2.5%
Rate of inhibition [4]: 44.4%
Rate of inhibition [5]: 0%
Rate of inhibition [6]: 51.5%
Rate of inhibition [7]: 9.7%
Rate of inhibition [8]: 40.2%
Rate of inhibition [9]: 33%
Rate of inhibition [10]: 0%

SMILES: CCCC1=NN(C(=O)OCCC(C)C)C(CCC)N=N1 (stereo not drawn)
Rate of inhibition [1]: 0%
Rate of inhibition [2]: 7.3%
Rate of inhibition [3]: 0%
Rate of inhibition [4]: 14.3%
Rate of inhibition [5]: 0%
Rate of inhibition [6]: 83.5%
Rate of inhibition [7]: 9.9%
Rate of inhibition [8]: 89.4%
Rate of inhibition [9]: 6.9%
Rate of inhibition [10]: 0%

SMILES: Clc1ccccc1-c1nnc(-c2ccccc2Cl)nn1 [CLOFENTEZINE]
Rate of inhibition [1]: 0%
Rate of inhibition [2]: 14.6%
Rate of inhibition [3]: 0%
Rate of inhibition [4]: 2.8%
Rate of inhibition [5]: 0%
Rate of inhibition [6]: 8.2%
Rate of inhibition [7]: 12.6%
Rate of inhibition [8]: 0%
Rate of inhibition [9]: 5.6%
Rate of inhibition [10]: 0%
